In test [1] the test system is Staphylococcus aureus. As to the kind of experiment: Antimicrobial activity against heterogeneous vancomycin-intermediate resistant Staphylococcus aureus ATCC 700698. Type of test: functional.
Test [2] has as its system Staphylococcus aureus. In words: Induction of membrane depolarization in heterogeneous vancomycin-intermediate resistant Staphylococcus aureus ATCC 700698 at 16 ug/mL using DiSC3(5) dye by fluorimetric assay. The test is classed as functional, organism-based.
Test [3] relates to Staphylococcus aureus. As to the kind of experiment: Bactericidal activity against heterogeneous vancomycin-intermediate resistant Staphylococcus aureus ATCC 700698 at 16 ug/ml within 30 mins. The test is classed as functional, organism-based. The essentials: (§1)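 Short-duration time-kill of hVISA ATCC 700698 under conditions similar to the membrane assays, without polysorbate-80, with drug at 4, 8 or 16 μg/ml; viable counts as change in log CFU from time zero over 30 min. Bactericidal defined as ≥3 log CFU decrease; detection limit 200 CFU; three independent experiments.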

Test [4] has as its system Staphylococcus aureus. As to the kind of experiment: Increase in membrane permeability in heterogeneous vancomycin-intermediate resistant Staphylococcus aureus ATCC 700698 at 16 ug/mL using SYTO9 staining by fluorimetric assay. The test is classed as functional, organism-based.
Test [5] deals with Staphylococcus aureus. In words: Bactericidal activity against heterogeneous vancomycin-intermediate resistant Staphylococcus aureus ATCC 700698 assessed as reduction in bacterial count at 4 ug/ml within 30 mins. Type of test: functional. The essentials: as §1
Test [6] relates to Staphylococcus aureus. As to the kind of experiment: Antimicrobial activity against vancomycin-resistant Staphylococcus aureus. Type of test: functional.
Test [7] has as its system Staphylococcus aureus. As to the kind of experiment: Bactericidal activity against heterogeneous vancomycin-intermediate resistant Staphylococcus aureus ATCC 700698 assessed as reduction in bacterial count at 16 ug/ml within 30 mins. Type of test: functional. The essentials: as §1
For test [8], the system named is Staphylococcus aureus. As to the kind of experiment: Induction of membrane depolarization in heterogeneous vancomycin-intermediate resistant Staphylococcus aureus ATCC 700698 using DiSC3(5) dye by fluorimetric assay. The test is classed as functional, organism-based.
In test [9] the test system is Staphylococcus aureus. In words: Increase in membrane permeability in heterogeneous vancomycin-intermediate resistant Staphylococcus aureus ATCC 700698 using SYTO9 staining by fluorimetric assay. Type of test: functional, organism-based.
For test [10], the system named is Staphylococcus aureus. As to the kind of experiment: Bactericidal activity against heterogeneous vancomycin-intermediate resistant Staphylococcus aureus ATCC 700698 assessed as reduction in bacterial count at 8 ug/ml within 30 mins. Type of test: functional. The essentials:
as §1

A further test concerns Enterococcus. In words: Antimicrobial activity against vancomycin-resistant Enterococcus. The test is classed as functional.
The test system of test [11] is Staphylococcus aureus. As to the kind of experiment: Antimicrobial activity against vancomycin-intermediate resistant Staphylococcus aureus. The test is classed as functional.
The subject of test [12] is Staphylococcus aureus. In words: Antimicrobial activity against heterogeneous vancomycin-intermediate resistant Staphylococcus aureus. The test is classed as functional.

In brackets after ≈: the same amount, converted by molar mass. Activity calls are given as the source filed them.

With `CN[C@H](CC(C)C)C(=O)N[C@H]1C(=O)N[C@@H](CC(N)=O)C(=O)N[C@H]2C(=O)N[C@H]3C(=O)N[C@H](C(=O)N[C@H](C(=O)O)c4cc(O)cc(O)c4-c4cc3ccc4O)[C@H](O[C@H]3C[C@](C)(N)[C@@H](O)[C@H](C)O3)c3ccc(c(Cl)c3)Oc3cc2cc(c3O[C@@H]2O[C@H](CO)[C@@H](O)[C@H](O)[C@H]2O[C@H]2C[C@](C)(N)[C@@H](O)[C@H](C)O2)Oc2ccc(cc2Cl)[C@H]1O` [CHLOROEREMOMYCIN], in the test with Staphylococcus aureus [1], it took 1 µg/mL (≈ 0.628 µM) to inhibit growth (MIC). Besides, the result with Staphylococcus aureus [2], with Staphylococcus aureus [3] and with Staphylococcus aureus [4] was inactive.

As for `CN[C@H](CC(C)C)C(=O)N[C@H]1C(=O)N[C@@H](CC(N)=O)C(=O)N[C@H]2C(=O)N[C@H]3C(=O)N[C@H](C(=O)N[C@H](C(=O)O)c4cc(O)cc(O)c4-c4cc3ccc4O)[C@H](O[C@H]3C[C@](C)(N)[C@@H](O)[C@H](C)O3)c3ccc(c(Cl)c3)Oc3cc2cc(c3O[C@@H]2O[C@H](CO)[C@@H](O)[C@H](O)[C@H]2O[C@H]2C[C@](C)(NCc3ccc(-c4ccc(Cl)cc4)cc3)[C@@H](O)[C@H](C)O2)Oc2ccc(cc2Cl)[C@H]1O` [ORITAVANCIN], the log10cfu entry with Staphylococcus aureus [5], with Staphylococcus aureus [7] and in the test with Staphylococcus aureus [10] was “>=3” in each case. The MIC worked out at 1 µg/mL (≈ 0.558 µM) in the test on Staphylococcus aureus [1]; 0.25 µg/mL (≈ 0.139 µM) against Staphylococcus aureus [6]; 0.25 µg/mL (≈ 0.139 µM) in the test with Enterococcus; 0.25 µg/mL (≈ 0.139 µM) against Staphylococcus aureus [11]; 0.25 µg/mL (≈ 0.139 µM) against Staphylococcus aureus [12]. For the same molecule, the Activity result in the test with Staphylococcus aureus [8] and in the test with Staphylococcus aureus [9] was “Dose-dependent effect” in each case.

For `CN[C@H](CC(C)C)C(=O)N[C@H]1C(=O)N[C@@H](CC(N)=O)C(=O)N[C@H]2C(=O)N[C@H]3C(=O)N[C@H](C(=O)N[C@H](C(=O)O)c4cc(O)cc(O)c4-c4cc3ccc4O)[C@H](O)c3ccc(c(Cl)c3)Oc3cc2cc(c3O[C@@H]2O[C@H](CO)[C@@H](O)[C@H](O)[C@H]2O[C@H]2C[C@](C)(N)[C@H](O)[C@H](C)O2)Oc2ccc(cc2Cl)[C@H]1O`, the result in the test with Staphylococcus aureus [2], in the test with Staphylococcus aureus [3] and in the test with Staphylococcus aureus [4] was inactive.

A word on the MIC: it is the smallest concentration in the dilution series that meets the test's criterion for growth inhibition. Low readings indicate greater potency, high ones weaker potency.
